Assay outcomes deposited in PubChem BioAssay by Broad Institute.
Compounds with a hit are over-represented: about 1.7% of the library has one in this group of screens.
CAL PDZ FP-1 = inhibitors of human CAL PDZ peptide binding; inhibition, % at 24.9 µM; hit rate 0.92% among 300,000; AID 602252; Q9HD26; purified CAL PDZ, TMR-peptide fluorescence polarization, 1 h;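 active means mean inhibition of at least 30% with at least half of replicates also reaching 30%; inconclusive means no clear call, values can overlap the other calls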
ARNT-TACC3 inh = disrupts binding between human ARNT and TACC3. hit rate 0.66% among 390,000. AlphaScreen His-ARNT PAS-B/GST-TACC3 binding, luminescence; TACC3 fragment carries E629A point mutation. AID 623870. Q9Y6A5. inhibition, % at 9.99 µM;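 active means mean inhibition of replicates at least 50% and at least half of replicates each reaching 50%; inconclusive means half or more replicates reach 50% but mean below 50%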
Rce1 inh = yeast Ras-converting enzyme inhibition; Q03530; yeast membranes, quenched prenylated peptide cleavage fluorescence; calls only; hit rate 0.27% among 290,000;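 active means fall in fluorescence gain of 50% or more versus controls, with final raw signal at or below 3038400; inconclusive means same 50% fall but final raw signal above 3038400; inactive means fall in fluorescence gain under 50%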
Target sequence (Q03530 whole entry, looked up): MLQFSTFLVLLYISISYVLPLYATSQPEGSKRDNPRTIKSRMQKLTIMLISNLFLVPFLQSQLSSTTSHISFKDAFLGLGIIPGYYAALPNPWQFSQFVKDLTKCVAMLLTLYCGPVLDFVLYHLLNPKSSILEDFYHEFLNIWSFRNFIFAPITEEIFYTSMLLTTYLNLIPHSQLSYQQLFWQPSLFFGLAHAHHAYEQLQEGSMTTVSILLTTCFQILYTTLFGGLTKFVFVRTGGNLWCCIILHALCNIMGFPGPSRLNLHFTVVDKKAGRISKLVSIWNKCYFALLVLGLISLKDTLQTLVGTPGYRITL
CAL PDZ FP-2 = inhibitors of human CAL PDZ peptide binding | Q9HD26 | purified CAL PDZ, TMR-peptide fluorescence polarization, 1 h | inhibition, % at 20 µM | hit rate 0.02% among 330,000;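 active means highest replicate inhibition of at least 40%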
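Test system: purified CerCALP PDZ construct; Compound dosing: one concentration, 20 µM compound; Also added: TMR-labelled reporter peptide T*-PRC34 bound in PDZ groove; Read-out: inhibition from polarization loss; Controls: unlabelled peptide and DMSO controls; Signal: FP readout, S and P plane fluorescence; Incubation: 1 h at RT.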
AI-2 QS modul = modulators of Vibrio harveyi AI-2 quorum sensing system; Vibrio harveyi JMH597 AI-2 luminescence/OD600 ratio, 9 h; active compounds read low; strain lacks LuxN and CqsS sensors; 0 = neutral-control median; activity change, % at 7.5 µM; hit rate 0.4% among 300,000; in the data active means activity change below about -75%, passing the limit was not always enough; inconclusive means no clear call, values can overlap the other calls;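 further: luminescence divided by OD600 gain over 9 h not by final OD600 alone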
JMH597 growth rt = retest: inhibitors of Vibrio harveyi JMH597 growth; OD600 absorbance, 9 h; lacks LuxN and CqsS sensors; growth inhibition, % at 7.5 µM; hit rate 1% among 750; shares compounds with AI-2 QS modul;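 active means every replicate shows growth inhibition above 50%; inconclusive means at least half, but not all, replicates pass that cutoff; inactive means fewer than half of replicates pass it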
BB721 const-QS lum = retest counter-screen: luminescence loss in constitutive-on quorum sensing strain BB721 | shares compounds with AI-2 QS modul | Vibrio harveyi BB721 luminescence, 9 h | inhibition, % at 7.5 µM | AID 2727 | hit rate 95% among 750;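 active means inhibition above about 80% in every replicate, not just on average, limit read from the data; inconclusive means at least half of replicates past the limit, but not all; inactive means fewer than half of replicates past the limit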
BB721 growth rt = retest Vibrio harveyi BB721 growth inhibition | shares compounds with AI-2 QS modul | hit rate 3% among 750 | growth inhibition, % at 7.5 µM | OD600 absorbance, 9 h;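 active means every replicate shows growth inhibition above 50%; inconclusive means at least half but not all replicates above 50% inhibition; inactive means under half of replicates above 50% inhibition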
AI-2 QS JMH597 = Vibrio harveyi AI-2 signaling luminescence modulation – JMH597 strain, confirmation. shares compounds with AI-2 QS modul. Vibrio harveyi JMH597 AI-2 quorum sensing luminescence, 9 h; luxN and CqsS knockout, AI-2 only. inhibition, % at 7.5 µM. hit rate 97% among 750. AID 2736;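 active means every replicate shows more than 75% inhibition of signal versus neutral control wells; inconclusive means half to three quarters of replicates exceed 75% inhibition; inactive means fewer than half of replicates exceed 75% inhibition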
Numbers stand for hits.

What do the screens show for `CCCOC1CCCN(C(=O)c2ccc(OC3CCN(C(=O)CCOC)CC3)cc2)C1` (centres undefined)?
CAL PDZ FP-1: inactive; ARNT-TACC3 inh: inactive; Rce1 inh: inactive; CAL PDZ FP-2: inactive; AI-2 QS modul: inactive

What do the screens show for `Cc1ccc(/C=N/NC(=O)c2cccs2)s1`?
CAL PDZ FP-1: inactive; ARNT-TACC3 inh: inactive; Rce1 inh: inactive; CAL PDZ FP-2: inactive; AI-2 QS modul: inactive

Results for O=C(CSC1=NS(=O)(=O)c2ccccc2N1)NCCc1ccccc1 ?
CAL PDZ FP-1: inactive; ARNT-TACC3 inh: inactive; Rce1 inh: inactive; CAL PDZ FP-2: inactive; AI-2 QS modul: inactive

How did Cc1[nH]c2ccc(C(=O)N3CCN(c4cccc(Cl)c4)CC3)cc2c1C do in these assays?
CAL PDZ FP-1: inactive; ARNT-TACC3 inh: inactive; Rce1 inh: inactive; CAL PDZ FP-2: inactive; AI-2 QS modul: inactive

How did C[C@H]1CN([C@@H](C)CO)C(=O)c2cccc(NC(=O)C3CC3)c2O[C@@H]1CN(C)C(=O)Nc1ccccc1 do in these assays?
ARNT-TACC3 inh: inactive

What do the screens show for `CC1(c2ccc(Cl)cc2)NC(=O)N(CC(=O)Nc2ccc(F)cc2)C1=O` (centres undefined)?
CAL PDZ FP-1: inactive; ARNT-TACC3 inh: inactive; Rce1 inh: inactive; CAL PDZ FP-2: inactive; AI-2 QS modul: -78; JMH597 growth rt: inactive; BB721 const-QS lum: 86; BB721 growth rt: inactive; AI-2 QS JMH597: 89

What do the screens show for `O=C(CNC(=O)c1ccncc1)N/N=C/c1ccc(Br)cc1`?
CAL PDZ FP-1: inactive; ARNT-TACC3 inh: inactive; Rce1 inh: inactive; CAL PDZ FP-2: inactive; AI-2 QS modul: inconclusive; JMH597 growth rt: inactive; BB721 const-QS lum: 95; BB721 growth rt: inactive; AI-2 QS JMH597: 94

What do the screens show for `Clc1ccc(CON/C=N/c2ncnc3sccc23)c(Cl)c1`?
CAL PDZ FP-1: inactive; ARNT-TACC3 inh: inactive; Rce1 inh: inactive; AI-2 QS modul: -95; JMH597 growth rt: inactive; BB721 const-QS lum: 90; BB721 growth rt: inactive; AI-2 QS JMH597: 94

Results for COc1ccc(CNc2oc(-c3ccccc3)nc2C#N)cc1 ?
CAL PDZ FP-1: inactive; Rce1 inh: inactive; CAL PDZ FP-2: inactive; AI-2 QS modul: -95; JMH597 growth rt: inactive; BB721 const-QS lum: 98; BB721 growth rt: inactive; AI-2 QS JMH597: 99

How did Cc1ccc(C(=O)NCCN2CCOCC2)c(Cl)c1 do in these assays?
CAL PDZ FP-1: inactive; ARNT-TACC3 inh: inactive; CAL PDZ FP-2: inactive

Results for Cc1cccc(NC(=O)CO/N=C/c2ccc3c(c2)OCO3)c1 ?
CAL PDZ FP-1: inactive; ARNT-TACC3 inh: inactive; Rce1 inh: inactive; CAL PDZ FP-2: inactive; AI-2 QS modul: -89; JMH597 growth rt: inactive; BB721 const-QS lum: 96; BB721 growth rt: inactive; AI-2 QS JMH597: 97

Results for O=c1c(Cl)c(Cl)cnn1Cc1nnc(-c2ccc(Cl)cc2)o1 ?
CAL PDZ FP-1: inactive; ARNT-TACC3 inh: inactive; Rce1 inh: inactive; CAL PDZ FP-2: inactive; AI-2 QS modul: -91; JMH597 growth rt: inactive; BB721 const-QS lum: 98; BB721 growth rt: inactive; AI-2 QS JMH597: 99

Results for COC(=O)c1cccc(Cn2cc([N+](=O)[O-])cn2)c1 ?
Rce1 inh: inactive; AI-2 QS modul: inactive

What do the screens show for `CC(C)NC(=O)NC(=O)COC(=O)c1ccccc1O`?
CAL PDZ FP-1: inactive; ARNT-TACC3 inh: inactive; Rce1 inh: inactive; CAL PDZ FP-2: inactive; AI-2 QS modul: inactive

How did CO[C@H]1CN(C)C(=O)c2cc(NC(C)=O)ccc2OC[C@@H](C)N(C(=O)c2ccc(F)cc2)C[C@H]1C do in these assays?
ARNT-TACC3 inh: inactive

Results for CCn1c(C)nc2cc(C(=O)N/N=C/c3ccc(O)c(O)c3O)ccc21 ?
CAL PDZ FP-1: inactive; Rce1 inh: inactive; CAL PDZ FP-2: inactive; AI-2 QS modul: inactive

How did O=C(Nc1cnn(Cc2ccc(F)cc2)c1)c1cnccn1 do in these assays?
CAL PDZ FP-1: inactive; ARNT-TACC3 inh: inactive; AI-2 QS modul: -95; JMH597 growth rt: inactive; BB721 const-QS lum: 98; BB721 growth rt: inactive; AI-2 QS JMH597: 98

How did Cc1ccc(S(=O)(=O)NCCCNS(C)(=O)=O)cc1 do in these assays?
CAL PDZ FP-1: inactive; ARNT-TACC3 inh: inactive; Rce1 inh: inactive; CAL PDZ FP-2: inactive; AI-2 QS modul: inactive

Results for COc1cc(CC(=O)OCC(=O)N2CCCCC2C)cc(OC)c1OC (centres undefined) ?
CAL PDZ FP-1: inactive; ARNT-TACC3 inh: inactive; Rce1 inh: inactive; CAL PDZ FP-2: inactive; AI-2 QS modul: inactive

How did COc1ccc(NC(=O)CN2C(=O)NC(C)(c3ccccc3)C2=O)cc1Cl (centres undefined) do in these assays?
CAL PDZ FP-1: inactive; ARNT-TACC3 inh: inactive; Rce1 inh: inactive; CAL PDZ FP-2: inactive; AI-2 QS modul: -95; JMH597 growth rt: inactive; BB721 const-QS lum: 96; BB721 growth rt: inactive; AI-2 QS JMH597: 98

What do the screens show for `CC1(c2ccc(OC(F)F)cc2)NC(=O)N(CC(=O)Nc2ccc3c(c2)OCO3)C1=O` (centres undefined)?
CAL PDZ FP-1: inactive; ARNT-TACC3 inh: inactive; Rce1 inh: inactive; AI-2 QS modul: -94; JMH597 growth rt: inactive; BB721 const-QS lum: 96; BB721 growth rt: inactive; AI-2 QS JMH597: 97

What do the screens show for `COc1ccc(CNC(=O)c2cc(-c3cc(C)ccc3O)n[nH]2)cc1`?
CAL PDZ FP-1: inactive; ARNT-TACC3 inh: inactive; Rce1 inh: inactive; CAL PDZ FP-2: inactive; AI-2 QS modul: -79; JMH597 growth rt: inactive; BB721 const-QS lum: inconclusive; BB721 growth rt: inactive; AI-2 QS JMH597: 84

How did O=C(Nc1nnc(C2=COCCO2)o1)c1ccc(S(=O)(=O)N2CCCC2)cc1 do in these assays?
CAL PDZ FP-1: inactive; ARNT-TACC3 inh: inactive; Rce1 inh: inactive; CAL PDZ FP-2: inactive; AI-2 QS modul: inactive

What do the screens show for `CCc1ccc(CNC(=O)Cn2nc(-c3ccc(C)cc3)ccc2=O)cc1`?
Rce1 inh: inactive; AI-2 QS modul: -79; JMH597 growth rt: inactive; BB721 const-QS lum: 90; BB721 growth rt: inactive; AI-2 QS JMH597: 94

What do the screens show for `CC(C)Cc1ccc(S(=O)(=O)Nc2ccccn2)cc1`?
ARNT-TACC3 inh: inactive; Rce1 inh: inactive; CAL PDZ FP-2: inactive; AI-2 QS modul: -93; JMH597 growth rt: inactive; BB721 const-QS lum: 98; BB721 growth rt: inactive; AI-2 QS JMH597: 100

What do the screens show for `N/C(=N\OC(=O)Cc1ccc(Cl)cc1)c1ccccn1`?
CAL PDZ FP-1: inactive; ARNT-TACC3 inh: inactive; Rce1 inh: inactive; CAL PDZ FP-2: inactive; AI-2 QS modul: -87; JMH597 growth rt: inactive; BB721 const-QS lum: 91; BB721 growth rt: inactive; AI-2 QS JMH597: 93

How did O=C(OCc1cc(Cl)ccc1OC(F)F)c1cncc(Br)c1 do in these assays?
ARNT-TACC3 inh: inactive; Rce1 inh: inactive; CAL PDZ FP-2: inactive; AI-2 QS modul: inactive
